Measurements reported in ChEMBL document CHEMBL3596119, “Synthesis and biological characterization of a promising F-18 PET tracer for vesicular acetylcholine transporter” (Bioorg Med Chem, 2015).

Columns and labels:
Heart [1] = assay: Biodistribution in Sprague-Dawley rat heart at 2.2 MBq/120 uL, iv after 30 mins by gamma counting; format: ADME, organism-based; conditions: in vivo, 0.5 h
Summary of the method: (§1)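 Adult male SD rats, isoflurane (2-3%)/oxygen anesthesia, tail-vein injection of ~2.2 MBq/120 μL tracer in 10% ethanol in saline; euthanized under anesthesia at the stated time (n = 4 per time point). Brain dissected into regions, remainder kept for total brain; organs, blood, bone collected and weighed, gamma-counted against a standard dilution of injectate; %ID/g calculated.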

Pancreas [2] = assay: Biodistribution in Sprague-Dawley rat pancreas at 2.2 MBq/120 uL, iv after 120 mins by gamma counting; format: ADME, organism-based; conditions: in vivo, 2 h; summary of the method: as §1
Bone [3] = assay: Biodistribution in Sprague-Dawley rat bone at 2.2 MBq/120 uL, iv after 120 mins by gamma counting; format: ADME, organism-based, Bone element; conditions: in vivo, 2 h; summary of the method: as §1
Liver [4] = assay: Biodistribution in Sprague-Dawley rat liver at 2.2 MBq/120 uL, iv after 30 mins by gamma counting; format: ADME, organism-based; conditions: in vivo, 0.5 h; summary of the method: as §1
Rattus norvegicus [5] = assay: Biodistribution in Sprague-Dawley rat total brain at 2.2 MBq/120 uL, iv after 30 mins by gamma counting; format: ADME, organism-based; conditions: in vivo, 0.5 h
Summary of the method: (§2)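 Injected by tail vein in 10% ethanol in saline into adult male SD rats under 2-3% isoflurane/oxygen anesthesia. Rats were killed under anesthesia, n = 4 per time point. Total brain and other tissues were weighed and gamma-counted against a standard dilution of the injectate. Values are %ID/g.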

Rattus norvegicus [6] = assay: Biodistribution in Sprague-Dawley rat fat at 2.2 MBq/120 uL, iv after 60 mins by gamma counting; format: ADME, organism-based, Adipose tissue; conditions: in vivo, 1 h; summary of the method: as §1
Muscle tissue [7] = assay: Biodistribution in Sprague-Dawley rat muscle at 2.2 MBq/120 uL, iv after 30 mins by gamma counting; format: ADME, organism-based; conditions: in vivo, 0.5 h; summary of the method: as §1
Plasma [8] = assay: Metabolic stability in monkey plasma assessed as radioactivity at 15 to 106 MBq after 5 to 60 mins by HPLC analysis; format: ADME, cell-free, Macaca mulatta; conditions: rhesus monkey
Blood [9] = assay: Biodistribution in Sprague-Dawley rat blood at 2.2 MBq/120 uL, iv after 5 mins by gamma counting; format: ADME, organism-based; conditions: in vivo; summary of the method: as §1
Kidney [10] = assay: Biodistribution in Sprague-Dawley rat kidney at 2.2 MBq/120 uL, iv after 30 mins by gamma counting; format: ADME, organism-based; conditions: in vivo, 0.5 h; summary of the method: as §1
Rattus norvegicus [11] = assay: Biodistribution in Sprague-Dawley rat fat at 2.2 MBq/120 uL, iv after 5 mins by gamma counting; format: ADME, organism-based, Adipose tissue; conditions: in vivo; summary of the method: as §1
Striatum [12] = assay: Biodistribution in Sprague-Dawley rat striatum at 2.2 MBq/120 uL, iv after 5 mins by gamma counting; format: ADME, organism-based; conditions: in vivo; summary of the method: as §1
Bone [13] = assay: Biodistribution in Sprague-Dawley rat bone at 2.2 MBq/120 uL, iv after 30 mins by gamma counting; format: ADME, organism-based, Bone element; conditions: in vivo, 0.5 h; summary of the method: as §1
Kidney [14] = assay: Biodistribution in Sprague-Dawley rat kidney at 2.2 MBq/120 uL, iv after 5 mins by gamma counting; format: ADME, organism-based; conditions: in vivo; summary of the method: as §1
Striatum [15] = assay: Biodistribution in Sprague-Dawley rat striatum at 2.2 MBq/120 uL, iv after 120 mins by gamma counting; format: ADME, organism-based; conditions: in vivo, 2 h; summary of the method: as §1
Plasma [16] = assay: Retention time in monkey plasma assessed as radioactivity at 15 to 106 MBq after 5 to 60 mins by HPLC analysis; format: ADME, cell-free, Macaca mulatta; conditions: rhesus monkey
Muscle tissue [17] = assay: Biodistribution in Sprague-Dawley rat muscle at 2.2 MBq/120 uL, iv after 120 mins by gamma counting; format: ADME, organism-based; conditions: in vivo, 2 h; summary of the method: as §1
Thalamus = assay: Biodistribution in Sprague-Dawley rat thalamus at 2.2 MBq/120 uL, iv after 5 mins by gamma counting; format: ADME, organism-based; conditions: in vivo; summary of the method: as §1
Liver [18] = assay: Biodistribution in Sprague-Dawley rat liver at 2.2 MBq/120 uL, iv after 5 mins by gamma counting; format: ADME, organism-based; conditions: in vivo; summary of the method: as §1
Spleen = assay: Biodistribution in Sprague-Dawley rat spleen at 2.2 MBq/120 uL, iv after 120 mins by gamma counting; format: ADME, organism-based; conditions: in vivo, 2 h; summary of the method: as §1
Lung [19] = assay: Biodistribution in Sprague-Dawley rat lung at 2.2 MBq/120 uL, iv after 120 mins by gamma counting; format: ADME, organism-based; conditions: in vivo, 2 h; summary of the method: as §1
Heart [20] = assay: Biodistribution in Sprague-Dawley rat heart at 2.2 MBq/120 uL, iv after 60 mins by gamma counting; format: ADME, organism-based; conditions: in vivo, 1 h; summary of the method: as §1
Rattus norvegicus [21] = assay: Biodistribution in Sprague-Dawley rat fat at 2.2 MBq/120 uL, iv after 30 mins by gamma counting; format: ADME, organism-based, Adipose tissue; conditions: in vivo, 0.5 h; summary of the method: as §1
Kidney [22] = assay: Biodistribution in Sprague-Dawley rat kidney at 2.2 MBq/120 uL, iv after 120 mins by gamma counting; format: ADME, organism-based; conditions: in vivo, 2 h; summary of the method: as §1
Plasma [23] = assay: Drug metabolism in Sprague-Dawley rat plasma assessed as radioactivity at 15 to 106 MBq, iv after 5 to 60 mins by HPLC analysis; format: ADME, organism-based
Blood [24] = assay: Biodistribution in Sprague-Dawley rat blood at 2.2 MBq/120 uL, iv after 30 mins by gamma counting; format: ADME, organism-based; conditions: in vivo, 0.5 h; summary of the method: as §1
Lung [25] = assay: Biodistribution in Sprague-Dawley rat lung at 2.2 MBq/120 uL, iv after 30 mins by gamma counting; format: ADME, organism-based; conditions: in vivo, 0.5 h; summary of the method: as §1
Pancreas [26] = assay: Biodistribution in Sprague-Dawley rat pancreas at 2.2 MBq/120 uL, iv after 5 mins by gamma counting; format: ADME, organism-based; conditions: in vivo; summary of the method: as §1
Muscle tissue [27] = assay: Biodistribution in Sprague-Dawley rat muscle at 2.2 MBq/120 uL, iv after 5 mins by gamma counting; format: ADME, organism-based; conditions: in vivo; summary of the method: as §1
Rattus norvegicus [28] = assay: Biodistribution in Sprague-Dawley rat brain stem at 2.2 MBq/120 uL, iv after 5 mins by gamma counting; format: ADME, organism-based; conditions: in vivo; summary of the method: as §1
Muscle tissue [29] = assay: Biodistribution in Sprague-Dawley rat muscle at 2.2 MBq/120 uL, iv after 60 mins by gamma counting; format: ADME, organism-based; conditions: in vivo, 1 h; summary of the method: as §1
Pancreas [30] = assay: Biodistribution in Sprague-Dawley rat pancreas at 2.2 MBq/120 uL, iv after 30 mins by gamma counting; format: ADME, organism-based; conditions: in vivo, 0.5 h; summary of the method: as §1
Cerebellum = assay: Biodistribution in Sprague-Dawley rat cerebellum at 2.2 MBq/120 uL, iv after 5 mins by gamma counting; format: ADME, organism-based; conditions: in vivo; summary of the method: as §1
Striatum [31] = assay: Ex-vivo drug uptake in Sprague-Dawley rat striatum at 63 MBq, iv after 60 mins by autoradiography; format: ADME, organism-based; conditions: 1 h
Summary of the method: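 One adult male SD rat received ~63.0 MBq by tail vein under anesthesia and was killed at 60 min. The brain was snap-frozen and cut into 100 μm horizontal sections. Sections were exposed to film for 12 h at -80 °C. Striatum-to-cerebellum ratio was quantified over 30 slices.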

Bone [32] = assay: Biodistribution in Sprague-Dawley rat bone at 2.2 MBq/120 uL, iv after 5 mins by gamma counting; format: ADME, organism-based, Bone element; conditions: in vivo; summary of the method: as §1
Lung [33] = assay: Biodistribution in Sprague-Dawley rat lung at 2.2 MBq/120 uL, iv after 5 mins by gamma counting; format: ADME, organism-based; conditions: in vivo; summary of the method: as §1
Blood [34] = assay: Biodistribution in Sprague-Dawley rat blood at 2.2 MBq/120 uL, iv after 60 mins by gamma counting; format: ADME, organism-based; conditions: in vivo, 1 h; summary of the method: as §1
Rattus norvegicus [35] = assay: Biodistribution in Sprague-Dawley rat total brain at 2.2 MBq/120 uL, iv after 5 mins by gamma counting; format: ADME, organism-based; conditions: in vivo; summary of the method: as §2
Bone [36] = assay: Biodistribution in Sprague-Dawley rat bone at 2.2 MBq/120 uL, iv after 60 mins by gamma counting; format: ADME, organism-based, Bone element; conditions: in vivo, 1 h; summary of the method: as §1
[37] = Drug uptake in cynomolgus monkey striatum at 296 to 410 MBq administered via venous catheter after 120 mins by microPET imaging in presence of 0.25 mg/kg (-)-vesamicol; format: ADME, organism-based, Macaca fascicularis; conditions: in vivo, 2 h
Summary of the method: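 Blocking scan: (-)-vesamicol 0.25 mg/kg was given through the venous catheter 5 min before the tracer (296–410 MBq). The monkey was under isoflurane anesthesia. A 2 h dynamic microPET scan followed, and striatal and cerebellar time-activity curves were generated.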

Heart [38] = assay: Biodistribution in Sprague-Dawley rat heart at 2.2 MBq/120 uL, iv after 5 mins by gamma counting; format: ADME, organism-based; conditions: in vivo; summary of the method: as §1

## O=C(c1ccc(F)cc1)C1CCN(C2Cc3c(cccc3OCC[18F])CC2O)CC1 (single isomer, unassigned; (-))
Heart [1]
  Drug uptake: 0.39 % ID/g
Pancreas [2]
  Drug uptake: 0.819 % ID/g
Bone [3]
  Drug uptake: 0.537 % ID/g
Liver [4]
  Drug uptake: 0.523 % ID/g
Rattus norvegicus [5]
  Drug uptake: 0.482 % ID/g
Rattus norvegicus [6]
  Drug uptake: 0.548 % ID/g
Muscle tissue [7]
  Drug uptake: 0.258 % ID/g
Plasma [8]
  Stability: 76%
Blood [9]
  Drug uptake: 0.209 % ID/g
Kidney [10]
  Drug uptake: 0.883 % ID/g
Rattus norvegicus [11]
  Drug uptake: 0.144 % ID/g
Striatum [12]
  Drug uptake: 0.782 % ID/g
Bone [13]
  Drug uptake: 0.369 % ID/g
Kidney [14]
  Drug uptake: 2.363 % ID/g
Striatum [15]
  Drug uptake: 0.761 % ID/g
Plasma [16]
  Retention_time: 9 min
Muscle tissue [17]
  Drug uptake: 0.235 % ID/g
Thalamus
  Drug uptake: 0.691 % ID/g
Liver [18]
  Drug uptake: 1.065 % ID/g
Spleen
  Drug uptake: 0.376 % ID/g
Lung [19]
  Drug uptake: 0.551 % ID/g
Heart [20]
  Drug uptake: 0.357 % ID/g
Rattus norvegicus [21]
  Drug uptake: 0.324 % ID/g
Kidney [22]
  Drug uptake: 0.489 % ID/g
Plasma [23]
  Drug metabolism: metabolite_detected
Blood [24]
  Drug uptake: 0.27 % ID/g
Lung [25]
  Drug uptake: 0.973 % ID/g
Pancreas [26]
  Drug uptake: 1.202 % ID/g
Muscle tissue [27]
  Drug uptake: 0.171 % ID/g
Rattus norvegicus [28]
  Drug uptake: 0.683 % ID/g
Muscle tissue [29]
  Drug uptake: 0.253 % ID/g
Pancreas [30]
  Drug uptake: 1.2 % ID/g
Cerebellum
  Drug uptake: 0.593 % ID/g
Striatum [31]
  Drug uptake: Active
Bone [32]
  Drug uptake: 0.426 % ID/g
Lung [33]
  Drug uptake: 2.255 % ID/g
Blood [34]
  Drug uptake: 0.338 % ID/g
Rattus norvegicus [35]
  Drug uptake: 0.684 % ID/g
Bone [36]
  Drug uptake: 0.403 % ID/g
[37]
  Drug uptake: Not Active
Heart [38]
  Drug uptake: 0.706 % ID/g
